Here are results for ten molecules from ChEMBL document CHEMBL2069268, “Opioid activity of spinally selective analogues of N-naphthoyl-β-naltrexamine in HEK-293 cells and mice” (J Med Chem, 2012).

Data set [1] deals with Opioid receptors; mu & kappa (Homo sapiens) (UniProt P41145+P35372). Nature of the data set: Agonist activity at human mu-kappa opioid receptor expressed in HEK cells assessed as induction of intracellular calcium release by FLIPR assay. In kind it is functional, cell-based. The conditions noted are these: HEK293. Summed up:
(§1)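 HEK-293 cells stably carrying chimeric Δ6-Gαqi4-myr (zeocin selection, DMEM+10% FBS, 37 °C, 10% CO2) transiently transfected with opioid receptor DNA (200 ng/20,000 cells); seeded 24 h later; day 3 loaded with Ca2+ dye 60 min at 37 °C. After 30 s equilibration, ligand added over a concentration range; fluorescence read; ΔRFU (max−min) per concentration fitted by nonlinear regression; peak effect recorded; ≥3 independent runs, 4 internal replicates.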

The subject of data set [2] is Mus musculus. Nature of the data set: Antinociceptive effect in intrathecally dosed ICR-CD1 mouse by tail flick test. In kind it is functional. Summed up: (§2)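 Male ICR-CD1 mice (17–25 g), conscious, dosed intrathecally in 5 μl (10% DMSO stock diluted to ≤1% DMSO). Radiant-heat tail-flick; %MPE = (test−control)/(10−control)×100 with 10 s cutoff. Peak antinociception located by time course at 10, 20, 30, 60 min. ≥3 groups of 8–10 mice per curve, mice used once; ED50 with 95% CI by nonlinear regression.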

In data set [3] the test system is Mus musculus. Nature of the data set: Antinociceptive effect in intracerebroventricular dosed ICR-CD1 mouse by tail flick test. In kind it is functional. The essentials:
(§3)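 Male ICR-CD1 mice (17–25 g), conscious, given compound i.c.v. in 5 μl (stock in 10% DMSO, diluted to ≤1% DMSO). Radiant-heat tail-flick latency, 10 s cutoff; %MPE = (test−control)/(10−control)×100. Peak time from time course at 10, 20, 30, 60 min. ≥3 groups of 8–10 mice per dose-response curve, each mouse used once; ED50 with 95% CI by nonlinear regression.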

Data set [4] concerns Mus musculus. Nature of the data set: Toxicity in intrathecally dosed ICR-CD1 mouse assessed as dose tolerance after 24 hrs. The conditions noted are these: in vivo, icv_or_intrathecal. In kind it is organism-based. The essentials:
(§4)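 Acute 24 h tolerance in male ICR-CD1 mice by i.c.v. or i.t. route: highest (ED80–90) dose of the day-1 dose-response curve repeated on the same mice 24 h later; tail-flick %MPE compared between days; no significant difference taken as not tolerant.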

Data set [5] addresses Opioid receptors; mu & delta (Homo sapiens) (UniProt P41143+P35372). Nature of the data set: Agonist activity at human mu-delta opioid receptor expressed in HEK cells assessed as induction of intracellular calcium release by FLIPR assay. The conditions noted are these: HEK293. In kind it is functional, cell-based. Summed up: as §1
For data set [6], the target named is Delta-type opioid receptor (Homo sapiens) (UniProt P41143). Nature of the data set: Agonist activity at human delta opioid receptor expressed in HEK cells assessed as induction of intracellular calcium release by FLIPR assay. In kind it is functional, cell-based. Particulars: HEK293. Summed up:
as §1

For data set [7], the system named is Mus musculus. Nature of the data set: Antinociceptive effect in intracerebroventricular dosed ICR-CD1 mouse assessed as peak time effect by tail flick test. In kind it is functional. Summed up: as §3
Data set [8] deals with Mus musculus. Nature of the data set: Antinociceptive effect in intrathecally dosed ICR-CD1 mouse assessed as peak time effect by tail flick test. The data set is classed as functional. The essentials:
as §2

For data set [9], the target named is Opioid receptors; delta & kappa (Homo sapiens) (UniProt P41145+P41143). Nature of the data set: Agonist activity at human delta-kappa opioid receptor expressed in HEK cells assessed as induction of intracellular calcium release by FLIPR assay. In kind it is functional, cell-based. The conditions noted are these: HEK293. Summed up: as §1
Data set [10] has as its system Mus musculus. Nature of the data set: Toxicity in intracerebroventricular dosed ICR-CD1 mouse assessed as dose tolerance after 24 hrs. The data set is classed as organism-based. Particulars: in vivo, icv_or_intrathecal. The essentials: as §4
Data set [11] concerns Mus musculus. Nature of the data set: Antinociceptive effect in intrathecally dosed wild type ICR-CD1 mouse after 20 mins in presence of nor-BNI. The data set is classed as functional. Summed up: (§5)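 Wild-type male ICR-CD1 mice dosed intrathecally in 5 μl (≤1% DMSO) with antagonist timed to peak with agonist: NTI 5 nmol/mouse or nor-BNI 2.5 nmol/mouse, each 20 min peak time.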

The subject of data set [12] is Mus musculus. Nature of the data set: Antinociceptive effect in intrathecally dosed wild type ICR-CD1 mouse after 20 mins in presence of NTI. In kind it is functional. The essentials: as §5
Data set [13] relates to Mus musculus. Nature of the data set: Antinociceptive effect in intrathecally dosed MOR-KO mouse. The data set is classed as functional, organism-based. Summed up:
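MOR-KO mice, 13–15 weeks old, equal males and females, eight per group, given compound intrathecally in 5 μl (≤1% DMSO); antinociception scored by radiant-heat tail-flick as %MPE with 10 s cutoff.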

Activity calls are given as the source filed them.

Opioid receptors; mu & kappa (Homo sapiens), sequence (P35372 whole entry, looked up): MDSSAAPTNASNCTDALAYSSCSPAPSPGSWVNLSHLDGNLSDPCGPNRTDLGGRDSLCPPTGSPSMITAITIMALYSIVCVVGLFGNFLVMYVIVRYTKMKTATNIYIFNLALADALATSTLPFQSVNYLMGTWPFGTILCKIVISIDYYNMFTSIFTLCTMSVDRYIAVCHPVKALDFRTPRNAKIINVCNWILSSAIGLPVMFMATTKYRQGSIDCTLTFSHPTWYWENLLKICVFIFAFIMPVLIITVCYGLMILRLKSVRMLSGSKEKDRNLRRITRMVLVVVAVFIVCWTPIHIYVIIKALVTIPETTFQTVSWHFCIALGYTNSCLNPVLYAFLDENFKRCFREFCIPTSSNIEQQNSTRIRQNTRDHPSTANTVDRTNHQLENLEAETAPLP
Opioid receptors; mu & kappa (Homo sapiens), sequence (P41145 whole entry, looked up): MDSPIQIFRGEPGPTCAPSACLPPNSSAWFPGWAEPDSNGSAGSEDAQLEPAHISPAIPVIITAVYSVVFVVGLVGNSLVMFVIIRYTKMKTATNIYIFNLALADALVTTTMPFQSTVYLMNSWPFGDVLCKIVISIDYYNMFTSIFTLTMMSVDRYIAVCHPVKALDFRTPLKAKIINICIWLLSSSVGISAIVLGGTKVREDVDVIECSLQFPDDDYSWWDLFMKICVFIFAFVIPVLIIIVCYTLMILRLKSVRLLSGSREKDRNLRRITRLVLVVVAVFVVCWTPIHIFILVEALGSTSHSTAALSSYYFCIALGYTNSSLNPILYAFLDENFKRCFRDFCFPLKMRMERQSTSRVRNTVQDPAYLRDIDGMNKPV
Delta-type opioid receptor (Homo sapiens), sequence (P41143 whole entry): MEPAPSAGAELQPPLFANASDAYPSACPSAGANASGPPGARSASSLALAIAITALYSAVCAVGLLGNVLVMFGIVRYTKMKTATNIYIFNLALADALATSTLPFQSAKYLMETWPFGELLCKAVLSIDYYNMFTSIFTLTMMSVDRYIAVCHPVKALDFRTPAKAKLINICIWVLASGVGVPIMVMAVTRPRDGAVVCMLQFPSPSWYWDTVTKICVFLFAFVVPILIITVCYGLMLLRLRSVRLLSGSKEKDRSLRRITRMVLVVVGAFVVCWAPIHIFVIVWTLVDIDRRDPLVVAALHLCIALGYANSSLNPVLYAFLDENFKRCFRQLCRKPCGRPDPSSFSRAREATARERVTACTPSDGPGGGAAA
Opioid receptors; mu & delta (Homo sapiens), sequence (P35372 whole entry, looked up): as the sequence (P35372 whole entry, looked up) above
Opioid receptors; mu & delta (Homo sapiens), sequence (P41143 whole entry, looked up): as the sequence (P41143 whole entry) above
Opioid receptors; delta & kappa (Homo sapiens), sequence (P41143 whole entry, looked up): as the sequence (P41143 whole entry) above
Opioid receptors; delta & kappa (Homo sapiens), sequence (P41145 whole entry, looked up): as the sequence (P41145 whole entry, looked up) above

`O=C(N[C@H]1CC[C@@]2(O)[C@H]3Cc4ccc(O)c5c4[C@@]2(CCN3CC2CC2)[C@H]1O5)c1ccc2ccccc2c1`: the result in data set [1] was inactive. In addition, the MPE entry in the data set with Mus musculus [2] and in the data set with Mus musculus [3] was “<=60%” each time.

On to `O=C(N[C@@H]1CC[C@@]2(O)[C@H]3Cc4ccc(O)c5c4[C@@]2(CCN3CC2CC2)[C@H]1O5)c1nccc2ccccc12`, for which the Activity entry in the data set with Mus musculus [4] is on record as “Non-toxic”. Besides, the outcome in data set [1] and in data set [5] was Active. In addition, the outcome in [6] was inactive. Besides, the Time in the data set on Mus musculus [7] was 10 min; in the data set with Mus musculus [8], 20 min. The values for the ED50 in the data set with Mus musculus [2] and in the data set on Mus musculus [3] were 1408 pmol and 2070 pmol, respectively.

As to `O=C(N[C@@H]1CC[C@@]2(O)[C@H]3Cc4ccc(O)c5c4[C@@]2(CCN3CC2CC2)[C@H]1O5)c1cccc2ccccc12`, the result in data set [9] and in data set [1] was Active. Further, the ED50 with Mus musculus [2] is on record as 20.9 pmol. In addition, the MPE entry in the data set on Mus musculus [3] was “<=60%”. In addition, the Activity result with Mus musculus [10] is “Toxic”.

For the molecule `COc1ccc2cc(C(=O)N[C@@H]3CC[C@@]4(O)[C@H]5Cc6ccc(O)c7c6[C@@]4(CCN5CC4CC4)[C@H]3O7)ccc2c1`, the Time was 10 min with Mus musculus [7] and 5 min with Mus musculus [8]. The MPE entry with Mus musculus [2] and in the data set with Mus musculus [3] was “<=60%” each time.

For the molecule `O=C(N[C@@H]1CC[C@@]2(O)[C@H]3Cc4ccc(O)c5c4[C@@]2(CCN3CC2CC2)[C@H]1O5)c1cccc2ncccc12`, the result in [6] was inactive. Moreover, the MPE result with Mus musculus [2] and in the data set on Mus musculus [3] was “<=60%” throughout.

For `O=C(N[C@@H]1CC[C@@]2(O)[C@H]3Cc4ccc(O)c5c4[C@@]2(CCN3CC2CC2)[C@H]1O5)c1cnc2ccccc2n1`, in the data set on Mus musculus [4], the Activity result is recorded as “Non-toxic”. Also, the outcome in data set [1] and in data set [5] was Active. In addition, the outcome in [6] was inactive. Further, the ED50 in the data set on Mus musculus [2] turned out to be 50.8 pmol; in the data set on Mus musculus [3] it was 757.2 pmol. Besides, in the data set with Mus musculus [8], the Time stood at 5 min.

For the molecule `Cl.O=C(N[C@@H]1CC[C@@]2(O)[C@H]3Cc4ccc(O)c5c4[C@@]2(CCN3CC2CC2)[C@H]1O5)c1ccc2ccccc2c1`, the values for the Activity result with Mus musculus [4] and in the data set on Mus musculus [10] were “Non-toxic” and “Toxic”, respectively. For the same molecule, the outcome in data set [1] was Active. Further, the Time in the data set with Mus musculus [7] is on record as 20 min; in the data set with Mus musculus [8], 5 min. For the same molecule, the ED50 with Mus musculus [2] is given as 18.7 pmol; in the data set with Mus musculus [3] it was 2060 pmol.

`CN(C(=O)c1ccc2ccccc2c1)[C@@H]1CC[C@@]2(O)[C@H]3Cc4ccc(O)c5c4[C@@]2(CCN3CC2CC2)[C@H]1O5`: in [1], the outcome was inactive. Further, the result in data set [6] was Active. For the same molecule, the MPE entry in the data set with Mus musculus [2] and in the data set on Mus musculus [3] was “<=60%” each time.

`O=C(N[C@@H]1CC[C@@]2(O)[C@H]3Cc4ccc(O)c5c4[C@@]2(CCN3CC2CC2)[C@H]1O5)c1ccc2cc(F)ccc2c1`: the Activity entry with Mus musculus [4] is on record as “Non-toxic”. Further, the ED50 with Mus musculus [11] was determined as 2.5 nmol; in the data set with Mus musculus [12], 5 nmol; in the data set on Mus musculus [2] it was 81.1 pmol. For the same molecule, the result in data set [6] was Active. Moreover, in the data set with Mus musculus [3], the MPE result is “<=60%”. In addition, the outcome with Mus musculus [13] was inactive. The Time in the data set with Mus musculus [8] is 20 min.

As for `COc1cc2ccccc2cc1C(=O)N[C@@H]1CC[C@@]2(O)[C@H]3Cc4ccc(O)c5c4[C@@]2(CCN3CC2CC2)[C@H]1O5`, the Activity result in the data set on Mus musculus [4] is listed as “Non-toxic”; in the data set on Mus musculus [10], “Toxic”. Moreover, the outcome in data set [6] was Active. Further, the ED50 came out at 115.1 pmol in the data set on Mus musculus [2] and 312.4 pmol with Mus musculus [3]. The Time in the data set with Mus musculus [8] is 5 min.
